How the values were obtained:
Adenosine receptor A3 = target: T1, Adenosine receptor A3 (Homo sapiens, UniProt P0DMS8); experiment: Displacement of [125I]I-AB-MECA from human adenosine A3 receptor expressed in CHO cells after 60 mins by gamma counting; type: cell-based
T1 sequence (P0DMS8 whole entry): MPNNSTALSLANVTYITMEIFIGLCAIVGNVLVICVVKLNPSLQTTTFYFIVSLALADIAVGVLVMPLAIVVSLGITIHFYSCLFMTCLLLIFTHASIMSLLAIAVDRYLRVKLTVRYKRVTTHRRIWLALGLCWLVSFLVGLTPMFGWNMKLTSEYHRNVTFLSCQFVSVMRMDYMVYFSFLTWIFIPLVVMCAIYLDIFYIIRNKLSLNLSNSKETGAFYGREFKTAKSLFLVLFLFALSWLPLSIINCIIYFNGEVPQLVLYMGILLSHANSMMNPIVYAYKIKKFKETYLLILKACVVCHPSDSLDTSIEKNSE
Outline: (§1)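 hA3AR-CHO membranes (20 µg protein) with 0.5 nM [125I]I-AB-MECA and increasing ligand concentrations in 50 mM Tris-HCl pH 7.4, 10 mM MgCl2, 1 mM EDTA; 25 °C, 60 min. Nonspecific binding: 10 µM NECA. Filtered on GF/B, washed three times with ice-cold buffer, gamma-counted.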

[1] = target: T2, Adenosine receptor A1 (Homo sapiens) (UniProt P30542); experiment: Displacement of [3H]R-PIA from human recombinant adenosine A1 receptor expressed in CHO cells at 10 uM after 60 mins by […]; type: cell-based
T2 sequence (whole entry): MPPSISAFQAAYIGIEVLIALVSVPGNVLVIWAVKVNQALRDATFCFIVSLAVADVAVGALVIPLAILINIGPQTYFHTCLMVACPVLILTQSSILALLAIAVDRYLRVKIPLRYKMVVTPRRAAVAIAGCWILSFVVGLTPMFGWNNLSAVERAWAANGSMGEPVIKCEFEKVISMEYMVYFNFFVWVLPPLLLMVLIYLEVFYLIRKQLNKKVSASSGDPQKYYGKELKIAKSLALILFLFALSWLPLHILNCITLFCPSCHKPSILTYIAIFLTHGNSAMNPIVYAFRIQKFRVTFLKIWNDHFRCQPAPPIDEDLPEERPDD
Outline: (§2)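 Membranes (40 µg/tube) from CHO cells stably expressing human A1AR, incubated with 1 nM [3H]R-PIA at 25 °C for 60 min in 50 mM Tris-HCl pH 7.4 with 10 mM MgCl2. Nonspecific binding set with 10 µM NECA. GF/B filtration.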

Adenosine receptor A2a [2] = target: T3, Adenosine receptor A2a (Homo sapiens, UniProt P29274); experiment: Displacement of [3H]CGS21680 from human adenosine A2A receptor expressed in HEK293 cells at 10 uM after 60 mins by […]; type: cell-based
T3 sequence (P29274 whole entry): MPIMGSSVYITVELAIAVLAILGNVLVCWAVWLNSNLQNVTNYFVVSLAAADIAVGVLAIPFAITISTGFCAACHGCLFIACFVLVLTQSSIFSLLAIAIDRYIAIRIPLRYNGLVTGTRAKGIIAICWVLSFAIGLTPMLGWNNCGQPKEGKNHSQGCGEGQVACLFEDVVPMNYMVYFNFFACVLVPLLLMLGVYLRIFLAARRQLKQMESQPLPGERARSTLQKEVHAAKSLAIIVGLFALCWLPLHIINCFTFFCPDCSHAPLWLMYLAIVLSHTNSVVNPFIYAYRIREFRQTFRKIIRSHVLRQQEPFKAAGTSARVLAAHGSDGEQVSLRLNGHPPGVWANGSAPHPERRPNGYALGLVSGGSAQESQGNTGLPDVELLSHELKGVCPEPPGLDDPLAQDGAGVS
Outline: (§3)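 HEK-293 cells stably expressing human A2AAR. Membranes at 20 µg/tube were incubated with [3H]CGS21680 at 25 °C for 60 min in 50 mM Tris-HCl pH 7.4 with 10 mM MgCl2. Nonspecific binding was defined with 10 µM NECA, and reactions were stopped by GF/B filtration.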

[3] = target: T4, Adenosine receptor A3 (Homo sapiens) (UniProt P0DMS8); experiment: Partial agonist activity at human recombinant adenosine A3 receptor expressed in CHO cells assessed as inhibition of forskolin-stimulated cAMP production at 10 uM incubated for 30 mins prior to forskolin addition by enzyme immunoassay relative to C1-IB-MECA; type: functional, cell-based
T4 sequence (whole entry): T1 sequence (P0DMS8 whole entry)

[4] = target: T4, Adenosine receptor A3 (Homo sapiens); experiment: Displacement of [125I]I-AB-MECA from human adenosine A3 receptor expressed in CHO cells at 10 uM after 60 mins by gamma counting; type: cell-based; outline: as §1
Adenosine receptor A2a [5] = target: T3, Adenosine receptor A2a; experiment: Displacement of [3H]CGS21680 from human adenosine A2A receptor expressed in HEK293 cells after 60 mins by […]; type: cell-based; outline: as §3
Adenosine receptor A1 = target: T5, Adenosine receptor A1 (Homo sapiens, UniProt P30542); experiment: Displacement of [3H]R-PIA from human recombinant adenosine A1 receptor expressed in CHO cells after 60 mins by […]; type: cell-based; outline: as §2
T5 sequence (P30542 whole entry): T2 sequence (whole entry)

Adenosine receptor A2a [6] = target: T3, Adenosine receptor A2a; experiment: Agonist activity at human recombinant adenosine A2A receptor expressed in CHO cells assessed as induction of cAMP production at 10 uM after 30 mins by enzyme immunoassay relative to NECA; type: functional, cell-based
Adenosine receptor A2a [7] = target: T3, Adenosine receptor A2a; experiment: Agonist activity at human recombinant adenosine A2A receptor expressed in CHO cells assessed as induction of cAMP production after 30 mins by immunoassay; type: functional, cell-based
[8] = target: T6, Adenosine receptor A2b (Homo sapiens) (UniProt P29275); experiment: Agonist activity at human recombinant adenosine A2B receptor expressed in CHO cells assessed as induction of cAMP production at 10 uM after 30 mins by immunoassay relative to NECA; type: functional, cell-based
T6 sequence (whole entry): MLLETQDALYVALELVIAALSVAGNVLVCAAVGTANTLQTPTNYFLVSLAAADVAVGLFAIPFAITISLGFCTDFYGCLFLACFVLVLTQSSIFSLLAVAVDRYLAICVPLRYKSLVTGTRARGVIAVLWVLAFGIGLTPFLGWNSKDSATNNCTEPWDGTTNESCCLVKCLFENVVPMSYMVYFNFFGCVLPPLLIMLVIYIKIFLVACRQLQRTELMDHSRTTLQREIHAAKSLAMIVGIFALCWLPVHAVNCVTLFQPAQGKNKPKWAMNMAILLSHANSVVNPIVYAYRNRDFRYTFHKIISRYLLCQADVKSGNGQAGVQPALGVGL

Rattus norvegicus = experiment: Antiinflammatory activity in Sprague-Dawley rat assessed as reduction in carrageenan-induced paw edema at 20 mg/kg, ip administered 30 mins before carrageenan challenge measured after 4 hrs by plethysmometer analysis; type: functional; parameters: scale not given: the % may be the effect or the level left; conditions: route intraperitoneal
Outline: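 Male Sprague-Dawley rats (140–160 g, 5 weeks), acclimatized one week. Compound at 20 mg/kg given ip in 5% cremophor/5% ethanol in PBS; vehicle as control. After 30 min, 0.1 mL 1% carrageenan in saline was injected subplantar into the right hind paw, with saline in the left. Paw volume was read by plethysmometer at 0–24 h, 4 h included. Mean ± SD, ANOVA.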

[9] = target: T4, Adenosine receptor A3 (Homo sapiens); experiment: Competitive antagonist activity at human recombinant adenosine A3 receptor expressed in CHO cells assessed as inhibition of C1-IB-MECA-induced cAMP production preincubated for 30 mins prior to forskolin addition by enzyme immunoassay; type: functional, cell-based

Row | Ki (Adenosine receptor A3) | inhibition [1] | inhibition (Adenosine receptor A2a [2]) | inhibition [3] | Ki (Adenosine receptor A2a [5]) | SMILES | further results
1 | 220 nM | 18% | 32% | 31.5% |  | CCCCC#Cc1nc(NCc2cccc(I)c2)c2ncn([C@@H]3OC[C@@H](O)[C@H]3O)c2n1 | 
2 |  | 18.1% | 5.8% | 12.9% |  | CCCCCCc1nc2c(N)ncnc2n1[C@@H]1OC[C@@H](O)[C@H]1O | inhibition [4]: 24.7%
3 | 24 nM | 25% |  | 47.2% | 3730 nM | CCCCC#Cc1nc(NCc2cccc(Cl)c2)c2ncn([C@@H]3SC[C@@H](O)[C@H]3O)c2n1 | 
4 | 138 nM |  |  | 17.4% | 63.2 nM | CCCCC#Cc1nc(N)c2ncn([C@@H]3OC[C@@H](O)[C@H]3O)c2n1 | Ki (Adenosine receptor A1): 740 nM; Activity (Adenosine receptor A2a [6]): 89.9%; EC50 (Adenosine receptor A2a [7]): 80.3 nM; Activity [8]: 1.9%
5 |  |  |  |  |  | COc1ccc2c(c1)c(CC(=O)O)c(C)n2C(=O)c1ccc(Cl)cc1 [INDOMETHACIN] | Activity (Rattus norvegicus): 49.7%
6 | 218 nM | 31.9% |  | 42.6% | 178 nM | CCCC/C=C/c1nc(N)c2ncn([C@@H]3OC[C@@H](O)[C@H]3O)c2n1 | Activity (Adenosine receptor A2a [6]): 83%; Activity [8]: 1.8%
7 | 67 nM | 12% | 27% | 37.2% |  | CCCCC#Cc1nc(NCc2cccc(Br)c2)c2ncn([C@@H]3OC[C@@H](O)[C@H]3O)c2n1 | 
8 |  |  |  | 6.1% |  | CCCC/C=C/c1nc2c(N)ncnc2n1[C@@H]1SC[C@@H](O)[C@H]1O | 
9 | 94.2 nM |  | 27.3% | 19.5% |  | CCCC/C=C/c1nc2c(N)ncnc2n1[C@@H]1OC[C@@H](O)[C@H]1O | Ki (Adenosine receptor A1): 500 nM
10 |  |  |  | 1.7% |  | CCCCC#Cc1nc2c(N)ncnc2n1[C@@H]1SC[C@@H](O)[C@H]1O | Activity [8]: 7%
11 |  | 10% |  | 22.3% | 2160 nM | CCCCCCc1nc(N)c2ncn([C@@H]3OC[C@@H](O)[C@H]3O)c2n1 | inhibition [4]: 39%
12 | 39 nM | 15% |  | 40% | 4890 nM | CCCCC#Cc1nc(NCc2cccc(I)c2)c2ncn([C@@H]3SC[C@@H](O)[C@H]3O)c2n1 | 
13 | 570 nM | 9% | 25% | 29.5% |  | CCCCC#Cc1nc(NCc2cccc(F)c2)c2ncn([C@@H]3OC[C@@H](O)[C@H]3O)c2n1 | 
14 | 24 nM | 12% |  | 25.2% | 3910 nM | CCCCC#Cc1nc(NCc2cccc(Br)c2)c2ncn([C@@H]3SC[C@@H](O)[C@H]3O)c2n1 | 
15 | 150 nM | 9% | 42% | 39.7% |  | CCCCC#Cc1nc(NCc2cccc(Cl)c2)c2ncn([C@@H]3OC[C@@H](O)[C@H]3O)c2n1 | 
16 |  |  |  | 10.7% |  | CCCC/C=C/c1nc(N)c2ncn([C@@H]3SC[C@@H](O)[C@H]3O)c2n1 | Kb [9]: 23.9 nM; Activity (Adenosine receptor A2a [6]): 109%; EC50 (Adenosine receptor A2a [7]): 20.6 nM; Activity [8]: 3.6%
17 |  |  |  | 2.8% |  | CCCCC#Cc1nc(N)c2ncn([C@@H]3SC[C@@H](O)[C@H]3O)c2n1 | Activity (Rattus norvegicus): 51.1%
18 | 150 nM | 24% | 46% | 47.6% |  | CCCCC#Cc1nc(NCc2cccc(F)c2)c2ncn([C@@H]3SC[C@@H](O)[C@H]3O)c2n1 | 
19 | 31.7 nM |  | 27.2% | 24.5% |  | CCCCC#Cc1nc2c(N)ncnc2n1[C@@H]1OC[C@@H](O)[C@H]1O | Ki (Adenosine receptor A1): 290 nM

— ChEMBL document CHEMBL1944553, “Structure-activity relationships of truncated C2- or C8-substituted adenosine derivatives as dual acting A₂A and A₃ adenosine receptor ligands” (J Med Chem, 2012)
